Source: ChEMBL document CHEMBL1157468, “Design, synthesis, and testing of non-nephrotoxic desazadesferrithiocin polyether analogues” (J Med Chem, 2008)

Columns and labels:
Pancreas [1] = assay: Biodistribution in Sprague-Dawley rat pancreas assessed per gram tissue wet weight at 300 umol/kg, sc after 4 hrs; format: ADME, organism-based; conditions: in vivo
Rattus norvegicus [2] = assay: Iron-clearing efficiency in non-iron-overloaded Sprague-Dawley rat bile assessed as iron excretion at 50 umol/kg, po; format: functional
How it was run: (§1)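 Male Sprague–Dawley rats (400–450 g), not iron-loaded and bile duct-cannulated, got one dose of 50, 150 or 300 µmol/kg po, or 300 µmol/kg sc. Vehicle was water or the monosodium salt. Bile was collected every 3 h for 24 h and urine at 24 h. Iron was measured by atomic absorption. Efficiency was treated minus control iron excretion, divided by theoretical output (2:1 ligand:iron), as a percent; mean ± SEM.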

Rattus norvegicus [3] = assay: Toxicity in non-iron-overloaded Sprague-Dawley rat assessed as survival at 63.3 umol/kg/day, po after 30 days by non-renal perfusion protocol; conditions: in vivo, 720 h
Pancreas [4] = assay: Biodistribution in Sprague-Dawley rat pancreas assessed per gram tissue wet weight at 300 umol/kg, po after 1 hr; format: ADME, organism-based; conditions: in vivo
How it was run: (§2)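 Male Sprague–Dawley rats (250–350 g) got one 300 µmol/kg dose, po or sc. Vehicle was water or the monosodium salt (free acid plus 1 equiv NaOH). Three rats per time point were euthanized by CO2 at 1, 2 or 4 h. Plasma came from citrated cardiac blood; liver, kidney, heart and pancreas were removed. Drug levels were measured by HPLC with UV detection at 310 nm against linear calibration curves (detection limit 0.25 µM).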

Plasma [5] = assay: Biodistribution in Sprague-Dawley rat plasma at 300 umol/kg, po after 2 hrs; format: ADME, organism-based; conditions: in vivo; how it was run: as §2
Liver [6] = assay: Biodistribution in Sprague-Dawley rat liver assessed per gram tissue wet weight at 300 umol/kg, po after 2 hrs; format: ADME, organism-based; conditions: in vivo; how it was run: as §2
Plasma [7] = assay: Biodistribution in Sprague-Dawley rat plasma at 300 umol/kg, po after 1 hr; format: ADME, organism-based; conditions: in vivo; how it was run: as §2
Heart [8] = assay: Biodistribution in Sprague-Dawley rat heart assessed per gram tissue wet weight at 300 umol/kg, po after 2 hrs; format: ADME, organism-based; conditions: in vivo; how it was run: as §2
Rattus norvegicus [9] = assay: Iron-clearing efficiency in non-iron-overloaded Sprague-Dawley rat at 150 umol/kg, po after 24 hrs relative to control; format: functional; how it was run: as §1
Liver [10] = assay: Biodistribution in Sprague-Dawley rat liver assessed per gram tissue wet weight at 300 umol/kg, po after 4 hrs; format: ADME, organism-based; conditions: in vivo; how it was run: as §2
Pancreas [11] = assay: Biodistribution in Sprague-Dawley rat pancreas assessed per gram tissue wet weight at 300 umol/kg, sc after 2 hrs; format: ADME, organism-based; conditions: in vivo
Plasma [12] = assay: Biodistribution in Sprague-Dawley rat plasma at 300 umol/kg, sc after 1 hr; format: ADME, organism-based; conditions: in vivo
Rattus norvegicus [13] = assay: Iron-clearing efficiency in non-iron-overloaded Sprague-Dawley rat bile assessed as iron excretion at 300 umol/kg, po; format: functional; how it was run: as §1
Rattus norvegicus [14] = assay: Iron-clearing efficiency in non-iron-overloaded Sprague-Dawley rat bile assessed as iron excretion at 150 umol/kg, po; format: functional; how it was run: as §1
Liver [15] = assay: Biodistribution in Sprague-Dawley rat liver assessed per gram tissue wet weight at 300 umol/kg, po after 1 hr; format: ADME, organism-based; conditions: in vivo; how it was run: as §2
Pancreas [16] = assay: Biodistribution in Sprague-Dawley rat pancreas assessed per gram tissue wet weight at 300 umol/kg, po after 2 hrs; format: ADME, organism-based; conditions: in vivo; how it was run: as §2
Kidney [17] = assay: Biodistribution in Sprague-Dawley rat kidney assessed per gram tissue wet weight at 300 umol/kg, po after 4 hrs; format: ADME, organism-based; conditions: in vivo; how it was run: as §2
Sapajus apella [18] = assay: Iron-clearing efficiency in iron-overloaded Cebus apella at 150 umol/kg, po after 2 days relative to control; format: functional
How it was run: (§3)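 Monkeys (Cebus apella, 3.5–4 kg) were iron-loaded to about 500 mg Fe/kg with iv iron dextran and rested at least 60 days. They then got one 150 µmol/kg dose, po or sc. Feces and urine were collected every 24 h from 4 days before to 5 days after dosing, and iron was measured by flame atomic absorption. Efficiency was the 2-day post-drug iron minus the 4-day pre-drug baseline, divided by theoretical output (2:1 ligand:iron); mean ± SEM.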

Liver [19] = assay: Biodistribution in Sprague-Dawley rat liver assessed per gram tissue wet weight at 300 umol/kg, sc after 4 hrs; format: ADME, organism-based; conditions: in vivo
Heart [20] = assay: Biodistribution in Sprague-Dawley rat heart assessed per gram tissue wet weight at 300 umol/kg, sc after 4 hrs; format: ADME, organism-based; conditions: in vivo
Liver [21] = assay: Biodistribution in Sprague-Dawley rat liver assessed per gram tissue wet weight at 300 umol/kg, sc after 2 hrs; format: ADME, organism-based; conditions: in vivo
Heart [22] = assay: Biodistribution in Sprague-Dawley rat heart assessed per gram tissue wet weight at 300 umol/kg, po after 1 hr; format: ADME, organism-based; conditions: in vivo; how it was run: as §2
Heart [23] = assay: Biodistribution in Sprague-Dawley rat heart assessed per gram tissue wet weight at 300 umol/kg, sc after 1 hr; format: ADME, organism-based; conditions: in vivo
Rattus norvegicus [24] = assay: Nephrotoxicity in Sprague-Dawley rat assessed as heavy vacuolized renal tubules at […] for 7 days by renal perfusion studies; format: toxicity, organism-based; conditions: in vivo, 168 h, in the assay text read “237 umol/kg” for “273 umol/kg”
How it was run: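 Male Sprague–Dawley rats (200–250 g), fasted overnight, got 237 µmol/kg/dose po twice daily (474 µmol/kg/day) for 7 days and were fed about 3 h post-drug. Untreated age-matched rats were controls. One day post-drug, under pentobarbital, kidneys were perfusion-fixed with glutaraldehyde in Tyrode's buffer and embedded in TAAB. 500 nm sections were stained with toluidine blue and examined by light microscopy at 400×.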

Rattus norvegicus [25] = assay: Toxicity in non-iron-overloaded Sprague-Dawley rat assessed as survival at 384 umol/kg/day, po after 10 days by non-renal perfusion protocol; format: organism-based; conditions: in vivo, 240 h
How it was run: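 Non-iron-loaded male Sprague–Dawley rats (250–300 g) were fasted overnight and gavaged po once daily for 10 days at 384 µmol/kg/day. They were fed about 3 h postdose with 5 h food access, then fasted again. Survival was followed over the exposure. Euthanasia was 24 h after the last dose, with extensive tissue histopathology.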

Kidney [26] = assay: Biodistribution in Sprague-Dawley rat kidney assessed per gram tissue wet weight at 300 umol/kg, sc after 2 hrs; format: ADME, organism-based; conditions: in vivo
Plasma [27] = assay: Biodistribution in Sprague-Dawley rat plasma at 300 umol/kg, sc after 4 hrs; format: ADME, organism-based; conditions: in vivo
Rattus norvegicus [28] = assay: Iron-clearing efficiency in non-iron-overloaded Sprague-Dawley rat at 50 umol/kg, po after 24 hrs relative to control; format: functional; how it was run: as §1
Rattus norvegicus [29] = assay: Iron-clearing efficiency in non-iron-overloaded Sprague-Dawley rat at 300 umol/kg, sc after 24 hrs relative to control; format: functional; how it was run: as §1
Kidney [30] = assay: Biodistribution in Sprague-Dawley rat kidney assessed per gram tissue wet weight at 300 umol/kg, po after 2 hrs; format: ADME, organism-based; conditions: in vivo; how it was run: as §2
Sapajus apella [31] = assay: Iron-clearing efficiency in iron-overloaded Cebus apella at 150 umol/kg, sc after 2 days relative to control; format: functional; how it was run: as §3
Heart [32] = assay: Biodistribution in Sprague-Dawley rat heart assessed per gram tissue wet weight at 300 umol/kg, sc after 2 hrs; format: ADME, organism-based; conditions: in vivo
Plasma [33] = assay: Biodistribution in Sprague-Dawley rat plasma at 300 umol/kg, po after 4 hrs; format: ADME, organism-based; conditions: in vivo; how it was run: as §2
Kidney [34] = assay: Biodistribution in Sprague-Dawley rat kidney assessed per gram tissue wet weight at 300 umol/kg, sc after 4 hrs; format: ADME, organism-based; conditions: in vivo
Rattus norvegicus [35] = assay: Iron-clearing efficiency in non-iron-overloaded Sprague-Dawley rat at 300 umol/kg, po after 24 hrs relative to control; format: functional; how it was run: as §1
Liver [36] = assay: Biodistribution in Sprague-Dawley rat liver assessed per gram tissue wet weight at 300 umol/kg, sc after 1 hr; format: ADME, organism-based; conditions: in vivo
Pancreas [37] = assay: Biodistribution in Sprague-Dawley rat pancreas assessed per gram tissue wet weight at 300 umol/kg, sc after 1 hr; format: ADME, organism-based; conditions: in vivo
Kidney [38] = assay: Biodistribution in Sprague-Dawley rat kidney assessed per gram tissue wet weight at 300 umol/kg, sc after 1 hr; format: ADME, organism-based; conditions: in vivo
Kidney [39] = assay: Biodistribution in Sprague-Dawley rat kidney assessed per gram tissue wet weight at 300 umol/kg, po after 1 hr; format: ADME, organism-based; conditions: in vivo; how it was run: as §2
Plasma [40] = assay: Biodistribution in Sprague-Dawley rat plasma at 300 umol/kg, sc after 2 hrs; format: ADME, organism-based; conditions: in vivo
Heart [41] = assay: Biodistribution in Sprague-Dawley rat heart assessed per gram tissue wet weight at 300 umol/kg, po after 4 hrs; format: ADME, organism-based; conditions: in vivo; how it was run: as §2
Rattus norvegicus [42] = assay: Toxicity in iron-overloaded Sprague-Dawley rat assessed as survival at 119 umol/kg/day, po after 30 days by non-renal perfusion protocol; format: organism-based; conditions: in vivo, 720 h

## COCCOCCOCCOc1ccc(C2=N[C@@](C)(C(=O)O)CS2)c(O)c1
Pancreas [1]
  Drug uptake: 13 nmol/g
Rattus norvegicus [2]
  Activity: >95%
Rattus norvegicus [3]
  Activity: Non-toxic
Pancreas [4]
  Drug uptake: 25 nmol/g
Plasma [5]
  Drug uptake: 32 nmol/g
Liver [6]
  Drug uptake: 144 nmol/g
Plasma [7]
  Drug uptake: 64 nmol/g
Heart [8]
  Drug uptake: 9 nmol/g
Rattus norvegicus [9]
  Activity: 11.2%
Liver [10]
  Drug uptake: 35 nmol/g
Pancreas [11]
  Drug uptake: 30 nmol/g
Plasma [12]
  Drug uptake: 140 nmol/g
Rattus norvegicus [13]
  Activity: >95%
Rattus norvegicus [14]
  Activity: >95%
Liver [15]
  Drug uptake: 159 nmol/g
Pancreas [16]
  Drug uptake: 9 nmol/g
Kidney [17]
  Drug uptake: 10 nmol/g
Sapajus apella [18]
  Activity: 25.4%
Liver [19]
  Drug uptake: 67 nmol/g
Heart [20]
  Drug uptake: 5 nmol/g
Liver [21]
  Drug uptake: 132 nmol/g
Heart [22]
  Drug uptake: 17 nmol/g
Heart [23]
  Drug uptake: 35 nmol/g
Rattus norvegicus [24]
  Activity: Non-toxic
Rattus norvegicus [25]
  Activity: Non-toxic
Kidney [26]
  Drug uptake: 41 nmol/g
Plasma [27]
  Drug uptake: 5 nmol/g
Rattus norvegicus [28]
  Activity: 21.7%
Rattus norvegicus [29]
  Activity: 8.7%
Kidney [30]
  Drug uptake: 69 nmol/g
Sapajus apella [31]
  Activity: 30.4%
Heart [32]
  Drug uptake: 9 nmol/g
Plasma [33]
  Drug uptake: 2 nmol/g
Kidney [34]
  Drug uptake: 34 nmol/g
Rattus norvegicus [35]
  Activity: 5.5%
Liver [36]
  Drug uptake: 339 nmol/g
Pancreas [37]
  Drug uptake: 30 nmol/g
Kidney [38]
  Drug uptake: 252 nmol/g
Kidney [39]
  Drug uptake: 114 nmol/g
Plasma [40]
  Drug uptake: 16 nmol/g

## C[C@]1(C(=O)O)CSC(c2ccc(O)cc2O)=N1 [DEFERITRIN]
Pancreas [1]
  Drug uptake: 6 nmol/g
Heart [41]
  Drug uptake: 3 nmol/g
Pancreas [4]
  Drug uptake: 13 nmol/g
Plasma [5]
  Drug uptake: 8 nmol/g
Liver [6]
  Drug uptake: 73 nmol/g
Plasma [7]
  Drug uptake: 31 nmol/g
Heart [8]
  Drug uptake: 5 nmol/g
Rattus norvegicus [9]
  Activity: 1.5%
Liver [10]
  Drug uptake: 44 nmol/g
Pancreas [11]
  Drug uptake: 6 nmol/g
Plasma [12]
  Drug uptake: 34 nmol/g
Rattus norvegicus [13]
  Activity: >98%
Rattus norvegicus [14]
  Activity: >98%
Liver [15]
  Drug uptake: 131 nmol/g
Pancreas [16]
  Drug uptake: 9 nmol/g
Kidney [17]
  Drug uptake: 61 nmol/g
Sapajus apella [18]
  Activity: 16.8%
Liver [19]
  Drug uptake: 25 nmol/g
Liver [21]
  Drug uptake: 48 nmol/g
Heart [22]
  Drug uptake: 8 nmol/g
Heart [23]
  Drug uptake: 13 nmol/g
Rattus norvegicus [24]
  Activity: Toxic
Kidney [26]
  Drug uptake: 97 nmol/g
Plasma [27]
  Drug uptake: 2 nmol/g
Rattus norvegicus [29]
  Activity: 1.1%
Kidney [30]
  Drug uptake: 100 nmol/g
Sapajus apella [31]
  Activity: 15.9%
Heart [32]
  Drug uptake: 5 nmol/g
Plasma [33]
  Drug uptake: 5 nmol/g
Kidney [34]
  Drug uptake: 27 nmol/g
Rattus norvegicus [42]
  Activity: Non-toxic
Rattus norvegicus [35]
  Activity: 1.1%
Liver [36]
  Drug uptake: 80 nmol/g
Pancreas [37]
  Drug uptake: 28 nmol/g
Kidney [38]
  Drug uptake: 179 nmol/g
Kidney [39]
  Drug uptake: 208 nmol/g
Plasma [40]
  Drug uptake: 13 nmol/g
